Test results taken from ChEMBL document CHEMBL1152353, “Pyrimido[5,4-e][1,2,4]triazine-5,7(1H,6H)-dione derivatives as novel small molecule chaperone amplifiers” (Bioorg Med Chem Lett, 2009).
Calls of active or inactive are those of the source. No cut-off for these calls is given here.

Experiments:
SK-N-SH [1] = experiment: Cytoprotection against rotenone stress-induced toxicity in human SK-N-SH cells assessed as increase in cell viability after 48 hrs by MTS assay relative to control; type: functional; design: concentration or dose not given beside the values
How it was run: (§1)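 SK-N-SH neuroblastoma cells (within passage 6) seeded in DMEM with 0.1% FBS for 18 h, then fresh medium with 200 nM rotenone (final) plus compound, 0.019 to 10 µM. Incubated 48 h, then MTS viability read. Cytoprotection expressed as viability increase over the rotenone DMSO control; EC50 = concentration giving half-maximal protection. Data averaged over multiple tests.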

[2] = target: T1, Heat shock factor protein 1 (Homo sapiens) (UniProt Q00613); experiment: Amplification of HSF1 transcriptional activity in human HeLa cells assessed as granule formation pretreated for 3 hrs by immunocytochemical staining; type: cell-based
T1 sequence (whole entry): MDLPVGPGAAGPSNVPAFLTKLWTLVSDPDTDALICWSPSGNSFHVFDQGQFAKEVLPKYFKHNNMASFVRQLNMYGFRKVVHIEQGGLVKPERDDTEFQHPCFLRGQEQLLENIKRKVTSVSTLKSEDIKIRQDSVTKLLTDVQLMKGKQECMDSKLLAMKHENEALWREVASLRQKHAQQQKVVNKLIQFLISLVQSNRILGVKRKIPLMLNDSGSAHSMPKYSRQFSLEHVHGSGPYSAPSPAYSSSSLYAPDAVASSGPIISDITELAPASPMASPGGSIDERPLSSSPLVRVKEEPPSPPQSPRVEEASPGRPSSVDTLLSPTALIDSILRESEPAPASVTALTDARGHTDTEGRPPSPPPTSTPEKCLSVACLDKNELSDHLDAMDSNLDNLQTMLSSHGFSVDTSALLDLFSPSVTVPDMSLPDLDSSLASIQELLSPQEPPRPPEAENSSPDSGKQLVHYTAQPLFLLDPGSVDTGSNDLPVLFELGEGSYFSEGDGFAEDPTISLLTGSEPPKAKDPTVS
How it was run: (§2)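 HeLa cells pretreated with compound 1 h, then mild heat shock 41 °C for 2 h, no recovery; control arm pretreated 3 h at 37 °C without heat shock. Compound diluted 200-fold, 0.3 to 80 µM range.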

SK-N-SH [3] = experiment: Cytoprotection against rotenone stress-induced toxicity in human SK-N-SH cells after 48 hrs by MTS assay; type: functional, cell-based; how it was run: as §1
[4] = (§3) Cytotoxicity against human HeLa cells after 72 hrs by MTS assay; type: cell-based; conditions: HeLa cells
How it was run: (§4)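 HeLa (8000 cells/well) or SK-N-SH (14,000 cells/well) cells seeded in DMEM with 10% FBS for 18 h. Compound added at 1:200 dilution, final 0.3 to 80 µM, 0.5% v/v DMSO. Exposure 72 h, then MTS/PMS for 4 h, SDS to 1.4% w/v, absorbance at 492 nm. CC50 = concentration giving half-maximal cytotoxicity.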

[5] = Cytotoxicity against human SK-N-SH cells after 72 hrs by MTS assay; type: cell-based; how it was run: as §4
SK-N-SH [6] = experiment: Cytoprotection against rotenone stress-induced toxicity in human SK-N-SH cells at 1.25 uM after 48 hrs by MTS assay; type: functional; how it was run: as §1
[7] = Therapeutic index, ratio of […]; type: cell-based; conditions: read-out: FC
[8] = Therapeutic index, ratio of CC50 for human SK-N-SH cells to EC50 for human SK-N-SH cells; type: cell-based; conditions: read-out: Ratio CC50/EC50
[9] = target: T1, Heat shock factor protein 1 (Homo sapiens); experiment: Amplification of HSF1 transcriptional activity in human HeLa cells assessed as […] granule count at 80 uM by immunocytochemical staining; type: cell-based; how it was run: as §2
SK-N-SH [10] = experiment: Cytoprotection against rotenone stress-induced toxicity in human SK-N-SH cells assessed as increase in cell survival at 0.625 after 48 hrs by MTS assay relative to control; type: functional; how it was run: as §1
HeLa [11] = experiment: as §3; type: cell-based; conditions: hela, 72 h; how it was run: as §4
HeLa [12] = experiment: Cytotoxicity against human HeLa cells at 80 uM after 72 hrs by MTS assay; type: cell-based; how it was run: as §4
SH-SY5Y [13] = experiment: Cytoprotection against oxygen-glucose deprivation-induced cytotoxicity in human SH-SY5Y cells at 0.5 uM after 28 hrs by MTS assay; type: functional
How it was run: (§5)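 SH-SY5Y cells plated on collagen I-coated wells, grown 16–24 h in complete medium, washed twice in deoxygenated glucose- and serum-free medium; compound added within 1 h before OGD. Chambers flushed with 95% N₂/5% CO₂, residual O₂ <1%, held at 37 °C for 28 h. MTS viability; cytoprotection = (MTS_compound − MTS_DMSO)/MTS_DMSO × 100% versus OGD DMSO control.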

SH-SY5Y [14] = experiment: Cytoprotection against oxygen-glucose deprivation-induced cytotoxicity in human SH-SY5Y cells at 1 uM after 28 hrs by MTS assay; type: functional; how it was run: as §5
SH-SY5Y [15] = experiment: Cytoprotection against oxygen-glucose deprivation-induced cytotoxicity in human SH-SY5Y cells at 2.5 uM after 28 hrs by MTS assay; type: functional; how it was run: as §5
SK-N-SH [16] = experiment: Cytoprotection against rotenone stress-induced toxicity in human SK-N-SH cells at 0.63 uM after 48 hrs by MTS assay; type: functional; how it was run: as §1
[17] = target: T2, Heat shock factor protein 1 (Homo sapiens, UniProt Q00613); experiment: Amplification of HSF1 transcriptional activity in human heat shock-induced HeLa cells assessed as granule formation treated 1 hr before heat shock challenge measured after 2 hrs without recovery time by immunocytochemical staining; type: cell-based
T2 sequence (Q00613 whole entry): T1 sequence (whole entry)
How it was run: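 HeLa cells given compound 1 h before mild heat shock at 41 °C for 2 h, no recovery; compound diluted 200-fold, 0.3 to 80 µM. Unstressed control plates kept at 37 °C for 3 h. HSF1 immunocytochemical staining, imaged at 10×.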

SK-N-SH [18] = experiment: Cytoprotection against rotenone stress-induced toxicity in human SK-N-SH cells at 0.16 uM after 48 hrs by MTS assay; type: functional
How it was run: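 SK-N-SH cells (within passage 6) seeded in DMEM with 0.1% FBS for 18 h, then fresh medium with rotenone (final 200 nM) plus compound (range from 0.019 up to 10). Incubated 48 h, viability by MTS; cytoprotection as viability increase over DMSO-plus-rotenone control.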

[19] = Homo sapiens, SK-N-SH, 48 h, read-out: EC50

Row | Compound | Activity (SK-N-SH [1]) | Activity [2] | EC50 (SK-N-SH [3]; [19]) [µM] | CC50 at 72 h [4] [µM] | CC50 at 72 h [5] [µM] | other results
1 | CCCCn1nc(-c2ccc(C)s2)[n+]([O-])c2c(=O)n(C)c(=O)nc1-2 | 27% | inactive | 0.19 | 6.6 | 7.2 | –
2 | Cn1c(=O)nc2n(Cc3ccc(F)cc3)nc(-c3nc4ccccc4s3)nc-2c1=O | inactive | inactive | – | 23.4 | 21.3 | EC50 (SK-N-SH [3]; sk-n-sh): Not Active
3 | CCCCn1nc(-c2ccc(C)o2)[n+]([O-])c2c(=O)n(C)c(=O)nc1-2 | 49% | inactive | – | 9 | 6.6 | Activity (SK-N-SH [6]): 49%
4 | CCn1nc(-c2ccc[nH]2)[n+]([O-])c2c(=O)n(C)c(=O)nc1-2 | 35% | inactive | 0.17 | 5.2 | 1.9 | –
5 | CCn1nc(-c2ccc(C)s2)nc2c(=O)n(C)c(=O)nc1-2 | 50% | inactive | 1.33 | 22.2 | 63.5 | selectivity ratio [7]: ≤ 7; selectivity ratio [8]: ≤ 48
6 | CCn1nc(-c2ccco2)nc2c(=O)n(C)c(=O)nc1-2 | 64% | inactive | – | 5.6 | 2.8 | Activity (SK-N-SH [6]): 64%
7 | CCn1nc(-c2ccc(C)o2)[n+]([O-])c2c(=O)n(C)c(=O)nc1-2 | 56% | inactive | – | 9.8 | 3.3 | Activity (SK-N-SH [6]): 56%
8 | CCCCn1nc(-c2ccc[nH]2)[n+]([O-])c2c(=O)n(C)c(=O)nc1-2 | 49% | inactive | 0.64 | 6.3 | 1.5 | –
9 | CCCCn1nc(-c2ccc(C)s2)nc2c(=O)n(C)c(=O)nc1-2 | 44% | inactive | – | 15.3 | 18.2 | Activity (SK-N-SH [6]): 44%
10 | CC(C)CCn1nc(-c2nc3ccccc3s2)nc2c(=O)n(C)c(=O)nc1-2 | 44% | inactive | 0.24 | 16.9 | 10.7 | –
11 | CCCn1nc(-c2nc3ccccc3s2)nc2c(=O)n(C)c(=O)nc1-2 | 55% | inactive | 0.55 | 15.6 | 5.4 | Activity [9]: 25%
12 | CCCCn1nc(-c2ccc3ccccc3n2)nc2c(=O)n(C)c(=O)nc1-2 | 71% | inactive | 0.29 | 9.5 | 4 | Activity (SK-N-SH [10]): 103%
13 | CC(C)Cn1nc(-c2nc3ccccc3s2)nc2c(=O)n(C)c(=O)nc1-2 | 67% | inactive | 0.27 | 7.9 | 3.7 | –
14 | CCn1nc(-c2ccc(C)o2)nc2c(=O)n(C)c(=O)nc1-2 | 50% | inactive | 1.84 | 22.3 | 8.2 | –
15 | CCCCn1nc(-c2ccccc2)nc2c(=O)n(C)c(=O)nc1-2 | 58% | inactive | 0.49 | 18.5 | 9.8 | –
16 | CCCCn1nc(-c2nc3ccccc3[nH]2)nc2c(=O)n(C)c(=O)nc1-2 | 59% | inactive | 1.9 | – | 13.1 | Activity (HeLa [11]): Not Active; Activity (HeLa [12]): 76%
17 | CCCCn1nc(-c2nc3ccccc3s2)nc2c(=O)n(C)c(=O)nc1-2 | 53% | inactive | 0.23 | 8.7 | 8.4 | Activity (SH-SY5Y [13]): 14%; Activity (SH-SY5Y [14]): 38%; Activity (SH-SY5Y [15]): 80%
18 | CCn1nc(-c2cccs2)nc2c(=O)n(C)c(=O)nc1-2 | 53% | inactive | 0.41 | 10.5 | 9.9 | Activity (SH-SY5Y [13]): 18%; Activity (SH-SY5Y [14]): 48%; Activity (SH-SY5Y [15]): 14%
19 | CCCCn1nc(-c2ncc[nH]2)nc2c(=O)n(C)c(=O)nc1-2 | 56% | inactive | 0.3 | 3.6 | 1.3 | –
20 | Cn1c(=O)[nH]c2nnc(-c3cccs3)nc2c1=O | – | – | – | > 80 | > 80 | –
21 | CCn1nc(-c2ccc(C)s2)[n+]([O-])c2c(=O)n(C)c(=O)nc1-2 | 57% | inactive | 1.1 | 15 | 27.2 | –
22 | CCCCn1nc(-c2ccc(C)o2)nc2c(=O)n(C)c(=O)nc1-2 | 23% | inactive | 0.33 | 7.8 | 5.3 | –
23 | CCCCn1nc(-c2nccs2)nc2c(=O)n(C)c(=O)nc1-2 | 55% | inactive | – | 2.5 | 1.4 | Activity (SK-N-SH [16]): 55%; Activity (SH-SY5Y [13]): 7%; Activity (SH-SY5Y [14]): 23%; Activity (SH-SY5Y [15]): 39%
24 | Cn1c(=O)nc2[nH]nc(-c3cccs3)nc-2c1=O | inactive | – | – | – | – | EC50 [17]: Not Active; EC50 (SK-N-SH [3]; sk-n-sh): Not Active
25 | CCn1nc(-c2ncc[nH]2)nc2c(=O)n(C)c(=O)nc1-2 | 62% | inactive | 2.71 | 11.9 | 3.6 | –
26 | CCn1nc(-c2ccc[nH]2)nc2c(=O)n(C)c(=O)nc1-2 | 44% | inactive | 0.68 | 10.7 | 4.3 | –
27 | CC1=C(O)C(=O)C=C2C1=CC=C1[C@@]2(C)CC[C@@]2(C)[C@@H]3C[C@](C)(C(=O)O)CC[C@]3(C)CC[C@]12C [CELASTROL] | 24% | – | – | 3 | 1.6 | Activity (SK-N-SH [18]): 24%; Activity (SH-SY5Y [13]): 8%; Activity (SH-SY5Y [14]): 18%; Activity (SH-SY5Y [15]): -22%
28 | Cn1c(=O)nc2n(Cc3ccccc3)nc(-c3nc4ccccc4s3)nc-2c1=O | 27% | inactive | 2.34 | 7.3 | 5.6 | –
